Data on 15 compounds can be found in ChEMBL document CHEMBL4130551, “1,2,4-Thiadiazolidin-3,5-diones as novel hydrogen sulfide donors” (Eur J Med Chem, 2018).

Series [1] has as its system Thoracic aorta. As to the kind of experiment: Vasorelaxant activity in CD-1 mouse thoracic aorta rings assessed as inhibition of L-phenylephrine-induced contraction at 100 uM relative to control. It is filed as functional. To be noted: CD-1, Thoracic aorta. The method, boiled down:
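Isolated aortic rings precontracted with phenylephrine (1 µM). Cumulative donor concentrations (10 nM–300 µM) or DMSO vehicle. Emax is the maximal relaxation obtained.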

Series [2] deals with Thoracic aorta. The experiment in a line: Vasorelaxant activity in CD-1 mouse thoracic aorta rings assessed as inhibition of L-phenylephrine-induced contraction. It is filed as functional, tissue-based. The settings on record: CD-1, Thoracic aorta. In outline: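 Isolated aortic rings precontracted with phenylephrine (1 µM). Cumulative concentration–response curves of each donor (10 nM–300 µM) or DMSO vehicle. EC50 taken from the curves.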

Series [3] can be described thus: Drug metabolism in PBS buffer assessed as H2S release by measuring time required for 50% of maximum H2S release at steady state at 1 mM after 30 mins in presence of 4 mM L-cysteine by amperometric method. It is filed as physicochemical. To be noted: 0.5 h, 1000 µM. In outline:
(§1)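 Amperometric real-time H2S detection at room temperature in assay buffer (10x PBS diluted 1:10 in distilled water). Donor added from DMSO stock to a final 1 mM, 1% DMSO, with 4 mM L-cysteine added where the protocol required. Recorded for 30 min. Curves computer-fitted. TCM50 is the time to reach ½ Cmax. Mean ± SE of 5 experiments.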

Series [4] can be described thus: Drug level in pH 7.4 PBS buffer treated with 2,4-Diphenyl-1,2,4-thiadiazoline-3,5-dione at 0.5 mmol after 5 to 60 mins in presence of glutathione by ESI-MS analysis. The class given is physicochemical.
Series [5] can be described thus: Drug level in pH 7.4 PBS buffer treated with 2,4-Diphenyl-1,2,4-thiadiazoline-3,5-dione at 0.5 mmol after 5 to 60 mins in presence of cysteine by HPLC-MS analysis. It is filed as physicochemical.
The nature of series [6]: Drug metabolism in PBS buffer assessed as H2S release by measuring time required for 50% of maximum H2S release at steady state at 1 mM after 30 mins by amperometric method. The class given is physicochemical. To be noted: 0.5 h, 1000 µM. In outline:
as §1

A short description of series [7]: Drug metabolism in pH 7.4 PBS buffer at 0.5 mmol after 5 to 60 mins in presence of S-methyl cysteine by ESI-MS analysis. The class given is physicochemical.
Series [8] in a line: Stability in pH 7.4 PBS buffer at 0.5 mmol after 30 mins in presence of cysteine by HPLC analysis. The settings on record: PBS buffer with cysteine, read-out: Stability. It is filed as physicochemical.
Series [9] is described as follows: Drug metabolism in pH 7.4 PBS buffer assessed as phenyl(phenylcarbamoyl)carbamothioic S-acid formation at 0.5 mmol after 5 to 60 mins in presence of cysteine by HPLC-MS analysis. The class given is physicochemical.
Series [10] can be described thus: Drug metabolism in water at 0.5 mmol after 5 to 60 mins by ESI-MS analysis. The settings on record: buffer. It is filed as physicochemical.
Series [11] is described as follows: Stability in pH 7.4 PBS buffer at 0.5 mmol after 5 mins in presence of cysteine by HPLC analysis. It is filed as physicochemical. To be noted: PBS buffer with cysteine, read-out: Stability.
The test system of series [12] is Thoracic aorta. As to the kind of experiment: Vasorelaxant activity in CD-1 mouse endothelium denuded thoracic aorta rings assessed as inhibition of L-phenylephrine-induced contraction. The class given is functional, tissue-based.

Usually Emax stands for the maximal effect, on the per cent scale that the assay sets. One may read the EC50 as the concentration at which the effect is half-maximal.

The source made the active and inactive calls. No cut-off for these calls is given here.

In the case of `COc1ccc(-n2sc(=O)n(-c3ccc(Cl)cc3)c2=O)cc1`, in the series on Thoracic aorta [1], the Emax at 100 µM was determined as 98.6%. In the series with Thoracic aorta [2], the EC50 stood at 2100 nM. The Time in series [3] is recorded as 15.36 min.

For the compound `N[C@@H](CCC(=O)N[C@@H](CSSC(=O)N(C(=O)Nc1ccccc1)c1ccccc1)C(=O)NCC(=O)O)C(=O)O`, in series [4], the Drug metabolism result is “Metabolite_Detected”.

In the case of `NC(CSSC(=O)N(C(=O)Nc1ccccc1)c1ccccc1)C(=O)O` (centres undefined), in series [5], the Drug metabolism result is given as “Metabolite_Detected”.

Turning to `O=C(Nc1ccccc1)Nc1ccccc1` [DIPHENYLUREA], the Drug metabolism entry in [5] is “Metabolite_Detected”.

`O=C(S)N(C(=O)Nc1ccccc1)c1ccccc1`: the Drug metabolism entry in series [5] is listed as “Metabolite_Detected”.

`O=c1sn(-c2ccccc2)c(=O)n1Cc1ccccc1`: the Time in series [6] amounted to 9.56 min; in series [3], 11.4 min.

With `NC(CSSCC(N)C(=O)O)C(=O)O` (centres undefined), the Drug metabolism entry in series [5] is listed as “Metabolite_Detected”.

As for `COc1ccc(-n2sc(=O)n(-c3ccc(C)cc3)c2=O)cc1`, in the series on Thoracic aorta [1], the maximal effect (Emax) at 100 µM was determined as 99%. In the series on Thoracic aorta [2], the concentration for a half-maximal effect (EC50) stood at 1500 nM. Besides, in [3], the Time is 13.25 min.

Regarding `COc1ccc(-n2sc(=O)n(-c3ccc(OC)cc3)c2=O)cc1`, the maximum response (Emax) at 100 µM in the series with Thoracic aorta [1] turned out to be 95%. Moreover, the concentration giving a half-maximal response (EC50) in the series with Thoracic aorta [2] was 3000 nM. In addition, the Time in series [3] stood at 14.8 min.

As to `O=c1sn(-c2ccccc2)c(=O)n1-c1ccccc1`, the results for the Drug metabolism entry in series [7], in series [9] and in [10] were “Metabolite_Notdetected”, “Metabolite_Detected” and “Metabolite_Notdetected”, respectively. Further, the remaining at 0.5 h, 0.5 mmol in [8] came out at 15%. In addition, the Emax at 100 µM with Thoracic aorta [1] is 99.7%. In addition, in series [11], the remaining at 5 min, 0.5 mmol turned out to be 82%. For the same compound, the EC50 with Thoracic aorta [2] came out at 1700 nM. In the series on Thoracic aorta [12], the inhibition entry is “Active”. In addition, the Time in [3] is 12.01 min.

For `COc1ccc(-n2sc(=O)n(Cc3ccccc3)c2=O)cc1`, the figures for the Time in series [6] and in series [3] were 13.46 min and 15.75 min, respectively.

With `O=c1sn(-c2ccc(F)cc2)c(=O)n1-c1ccccc1`, the maximum response (Emax) at 100 µM with Thoracic aorta [1] was 94.3%. Also, the EC50 in the series on Thoracic aorta [2] was found to be 3900 nM. In addition, in series [3], the Time amounted to 9.52 min.

With `COc1ccc(-n2sc(=O)n(-c3ccccc3)c2=O)cc1`, in the series with Thoracic aorta [1], the maximal response (Emax) at 100 µM is 100%. Also, the half-maximal effective concentration (EC50) with Thoracic aorta [2] amounted to 1600 nM. For the same compound, in series [3], the Time worked out at 13.25 min.

For `Cc1ccc(-n2sc(=O)n(-c3ccccc3)c2=O)cc1`, the Emax at 100 µM in the series with Thoracic aorta [1] worked out at 94.5%. In the series with Thoracic aorta [2], the EC50 came out at 1300 nM. In addition, the Time in series [3] worked out at 13.84 min.

As for `COc1ccc(-n2sc(=O)n(C3CCCCC3)c2=O)cc1`, in the series on Thoracic aorta [1], the maximum response (Emax) at 100 µM came to 97.7%. The concentration giving a half-maximal response (EC50) with Thoracic aorta [2] was determined as 1900 nM. Also, the Time in [3] was determined as 13.93 min.
